Measured values from ChEMBL document CHEMBL2424622, “Development of amino-pyrimidine inhibitors of c-Jun N-terminal kinase (JNK): kinase profiling guided optimization of a 1,2,3-benzotriazole lead” (Bioorg Med Chem Lett, 2013).

Columns and labels:
[1] = molecular target: Mitogen-activated protein kinase kinase kinase 20 (Homo sapiens) (UniProt Q9NYL2); test: Competitive binding affinity to ZAK (unknown origin) at 10 uM in presence of ATP relative to control
[2] = molecular target: Cyclin-dependent kinase 3 (Homo sapiens) (UniProt Q00526); test: Competitive binding affinity to CDK3 (unknown origin) at 10 uM in presence of ATP relative to control
[3] = molecular target: Serine/threonine-protein kinase MRCK gamma (Homo sapiens) (UniProt Q6DT37); test: Competitive binding affinity to DMPK2 (unknown origin) at 10 uM in presence of ATP relative to control
[4] = molecular target: T1, Myosin-IIIb (Homo sapiens) (UniProt Q8WXR4); test: Competitive binding affinity to MYO3B (unknown origin) at 10 uM in presence of ATP relative to control
T1 sequence (whole entry): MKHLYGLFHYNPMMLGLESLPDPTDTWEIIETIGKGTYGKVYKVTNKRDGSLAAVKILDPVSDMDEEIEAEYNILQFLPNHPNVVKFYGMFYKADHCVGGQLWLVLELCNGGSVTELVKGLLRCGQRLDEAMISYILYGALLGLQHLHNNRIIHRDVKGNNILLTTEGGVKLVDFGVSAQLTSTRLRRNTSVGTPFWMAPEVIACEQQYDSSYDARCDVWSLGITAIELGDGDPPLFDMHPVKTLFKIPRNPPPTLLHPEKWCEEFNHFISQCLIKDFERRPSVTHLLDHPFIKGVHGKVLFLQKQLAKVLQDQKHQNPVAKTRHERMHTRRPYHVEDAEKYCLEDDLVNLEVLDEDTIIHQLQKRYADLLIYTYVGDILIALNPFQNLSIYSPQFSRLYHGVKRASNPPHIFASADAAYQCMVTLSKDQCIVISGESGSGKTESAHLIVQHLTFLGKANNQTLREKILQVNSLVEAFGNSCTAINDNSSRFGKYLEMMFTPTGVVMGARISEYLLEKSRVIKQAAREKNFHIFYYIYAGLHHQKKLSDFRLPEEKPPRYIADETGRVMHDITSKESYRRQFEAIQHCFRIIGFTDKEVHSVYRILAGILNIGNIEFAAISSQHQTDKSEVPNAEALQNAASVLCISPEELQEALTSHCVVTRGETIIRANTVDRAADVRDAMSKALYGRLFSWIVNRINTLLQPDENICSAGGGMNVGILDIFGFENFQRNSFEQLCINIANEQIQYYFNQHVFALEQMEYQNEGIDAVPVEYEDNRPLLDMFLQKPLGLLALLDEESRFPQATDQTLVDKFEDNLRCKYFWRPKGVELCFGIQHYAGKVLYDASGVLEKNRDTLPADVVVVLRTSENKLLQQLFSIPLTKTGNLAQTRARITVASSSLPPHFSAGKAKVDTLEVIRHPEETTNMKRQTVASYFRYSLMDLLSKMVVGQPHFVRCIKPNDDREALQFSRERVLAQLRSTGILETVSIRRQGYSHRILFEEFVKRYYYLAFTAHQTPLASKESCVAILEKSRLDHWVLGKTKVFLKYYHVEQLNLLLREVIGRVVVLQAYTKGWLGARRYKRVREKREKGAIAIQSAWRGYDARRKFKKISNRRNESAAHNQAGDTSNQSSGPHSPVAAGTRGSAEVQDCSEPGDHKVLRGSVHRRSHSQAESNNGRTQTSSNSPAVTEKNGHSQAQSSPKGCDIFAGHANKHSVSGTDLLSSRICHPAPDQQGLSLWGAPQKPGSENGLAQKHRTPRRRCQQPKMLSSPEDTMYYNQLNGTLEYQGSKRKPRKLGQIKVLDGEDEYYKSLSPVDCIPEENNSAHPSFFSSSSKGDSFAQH

[5] = molecular target: T2, Ephrin type-A receptor 1 (Homo sapiens) (UniProt P21709); test: Competitive binding affinity to EPHA1 (unknown origin) at 10 uM in presence of ATP relative to control
T2 sequence (whole entry): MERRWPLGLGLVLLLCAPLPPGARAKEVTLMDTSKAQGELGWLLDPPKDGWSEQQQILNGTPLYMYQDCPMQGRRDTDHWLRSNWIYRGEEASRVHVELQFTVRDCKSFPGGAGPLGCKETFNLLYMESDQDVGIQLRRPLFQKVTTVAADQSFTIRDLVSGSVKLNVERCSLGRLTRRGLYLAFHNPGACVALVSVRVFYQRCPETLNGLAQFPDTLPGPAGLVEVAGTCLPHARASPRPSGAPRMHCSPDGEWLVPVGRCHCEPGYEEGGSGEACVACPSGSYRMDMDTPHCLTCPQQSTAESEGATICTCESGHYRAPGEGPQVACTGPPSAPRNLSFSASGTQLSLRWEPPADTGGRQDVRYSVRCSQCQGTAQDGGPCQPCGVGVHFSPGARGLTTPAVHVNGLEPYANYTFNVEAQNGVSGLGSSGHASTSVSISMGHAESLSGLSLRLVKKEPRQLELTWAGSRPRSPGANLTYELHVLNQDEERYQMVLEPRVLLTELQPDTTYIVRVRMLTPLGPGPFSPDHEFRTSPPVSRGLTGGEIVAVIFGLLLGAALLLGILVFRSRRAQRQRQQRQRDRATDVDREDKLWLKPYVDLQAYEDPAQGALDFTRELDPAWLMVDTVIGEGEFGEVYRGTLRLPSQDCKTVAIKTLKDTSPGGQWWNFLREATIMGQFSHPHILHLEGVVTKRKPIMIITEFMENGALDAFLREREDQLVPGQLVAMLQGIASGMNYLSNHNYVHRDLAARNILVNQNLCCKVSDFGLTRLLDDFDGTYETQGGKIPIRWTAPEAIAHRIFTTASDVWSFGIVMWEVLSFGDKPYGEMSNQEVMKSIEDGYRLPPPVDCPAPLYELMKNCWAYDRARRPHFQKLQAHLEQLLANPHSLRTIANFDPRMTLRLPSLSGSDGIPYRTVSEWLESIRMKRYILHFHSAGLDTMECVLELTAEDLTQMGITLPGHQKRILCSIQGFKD
Summary of the method: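 In vitro ATP-site competition binding assay, part of profiling against a diverse panel of 128 kinases. Each compound was tested at a single concentration of 10 µM. Kinome selectivity was summarized as S15 selectivity scores.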

[6] = test system: Mast/stem cell growth factor receptor Kit (Homo sapiens), P10721 [V559D,T670I]; test: Competitive binding affinity to KIT V559D/T670I double mutant (unknown origin) at 10 uM in presence of ATP relative to control
Mast/stem cell growth factor receptor Kit (Homo sapiens), P10721 [V559D,T670I], sequence (P10721 whole entry V559D/T670I): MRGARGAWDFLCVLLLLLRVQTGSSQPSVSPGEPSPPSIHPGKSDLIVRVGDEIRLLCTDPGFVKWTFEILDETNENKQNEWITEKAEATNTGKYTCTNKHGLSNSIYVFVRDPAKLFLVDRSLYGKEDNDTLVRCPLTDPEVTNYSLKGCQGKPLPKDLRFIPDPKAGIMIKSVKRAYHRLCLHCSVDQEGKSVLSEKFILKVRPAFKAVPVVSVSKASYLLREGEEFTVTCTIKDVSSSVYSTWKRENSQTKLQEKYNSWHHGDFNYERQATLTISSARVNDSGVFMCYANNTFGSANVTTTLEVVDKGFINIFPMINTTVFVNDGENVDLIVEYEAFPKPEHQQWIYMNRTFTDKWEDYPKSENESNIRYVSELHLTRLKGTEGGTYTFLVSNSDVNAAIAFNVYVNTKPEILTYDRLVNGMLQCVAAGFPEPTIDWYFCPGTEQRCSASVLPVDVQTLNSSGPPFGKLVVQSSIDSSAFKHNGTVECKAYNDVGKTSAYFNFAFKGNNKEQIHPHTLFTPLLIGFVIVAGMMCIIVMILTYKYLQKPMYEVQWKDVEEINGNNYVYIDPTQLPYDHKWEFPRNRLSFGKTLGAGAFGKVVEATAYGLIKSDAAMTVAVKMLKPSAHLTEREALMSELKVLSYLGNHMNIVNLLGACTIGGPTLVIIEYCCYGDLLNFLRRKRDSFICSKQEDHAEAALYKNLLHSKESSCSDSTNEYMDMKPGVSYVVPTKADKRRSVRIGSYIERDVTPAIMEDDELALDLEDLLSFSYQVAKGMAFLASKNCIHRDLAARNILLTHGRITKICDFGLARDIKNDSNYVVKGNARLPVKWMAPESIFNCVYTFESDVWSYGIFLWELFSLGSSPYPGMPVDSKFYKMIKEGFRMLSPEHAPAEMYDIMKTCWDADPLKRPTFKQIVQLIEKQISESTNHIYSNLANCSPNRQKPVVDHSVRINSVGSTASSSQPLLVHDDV

Serine/threonine-protein kinase MRCK gamma (Homo sapiens), sequence (Q6DT37 whole entry): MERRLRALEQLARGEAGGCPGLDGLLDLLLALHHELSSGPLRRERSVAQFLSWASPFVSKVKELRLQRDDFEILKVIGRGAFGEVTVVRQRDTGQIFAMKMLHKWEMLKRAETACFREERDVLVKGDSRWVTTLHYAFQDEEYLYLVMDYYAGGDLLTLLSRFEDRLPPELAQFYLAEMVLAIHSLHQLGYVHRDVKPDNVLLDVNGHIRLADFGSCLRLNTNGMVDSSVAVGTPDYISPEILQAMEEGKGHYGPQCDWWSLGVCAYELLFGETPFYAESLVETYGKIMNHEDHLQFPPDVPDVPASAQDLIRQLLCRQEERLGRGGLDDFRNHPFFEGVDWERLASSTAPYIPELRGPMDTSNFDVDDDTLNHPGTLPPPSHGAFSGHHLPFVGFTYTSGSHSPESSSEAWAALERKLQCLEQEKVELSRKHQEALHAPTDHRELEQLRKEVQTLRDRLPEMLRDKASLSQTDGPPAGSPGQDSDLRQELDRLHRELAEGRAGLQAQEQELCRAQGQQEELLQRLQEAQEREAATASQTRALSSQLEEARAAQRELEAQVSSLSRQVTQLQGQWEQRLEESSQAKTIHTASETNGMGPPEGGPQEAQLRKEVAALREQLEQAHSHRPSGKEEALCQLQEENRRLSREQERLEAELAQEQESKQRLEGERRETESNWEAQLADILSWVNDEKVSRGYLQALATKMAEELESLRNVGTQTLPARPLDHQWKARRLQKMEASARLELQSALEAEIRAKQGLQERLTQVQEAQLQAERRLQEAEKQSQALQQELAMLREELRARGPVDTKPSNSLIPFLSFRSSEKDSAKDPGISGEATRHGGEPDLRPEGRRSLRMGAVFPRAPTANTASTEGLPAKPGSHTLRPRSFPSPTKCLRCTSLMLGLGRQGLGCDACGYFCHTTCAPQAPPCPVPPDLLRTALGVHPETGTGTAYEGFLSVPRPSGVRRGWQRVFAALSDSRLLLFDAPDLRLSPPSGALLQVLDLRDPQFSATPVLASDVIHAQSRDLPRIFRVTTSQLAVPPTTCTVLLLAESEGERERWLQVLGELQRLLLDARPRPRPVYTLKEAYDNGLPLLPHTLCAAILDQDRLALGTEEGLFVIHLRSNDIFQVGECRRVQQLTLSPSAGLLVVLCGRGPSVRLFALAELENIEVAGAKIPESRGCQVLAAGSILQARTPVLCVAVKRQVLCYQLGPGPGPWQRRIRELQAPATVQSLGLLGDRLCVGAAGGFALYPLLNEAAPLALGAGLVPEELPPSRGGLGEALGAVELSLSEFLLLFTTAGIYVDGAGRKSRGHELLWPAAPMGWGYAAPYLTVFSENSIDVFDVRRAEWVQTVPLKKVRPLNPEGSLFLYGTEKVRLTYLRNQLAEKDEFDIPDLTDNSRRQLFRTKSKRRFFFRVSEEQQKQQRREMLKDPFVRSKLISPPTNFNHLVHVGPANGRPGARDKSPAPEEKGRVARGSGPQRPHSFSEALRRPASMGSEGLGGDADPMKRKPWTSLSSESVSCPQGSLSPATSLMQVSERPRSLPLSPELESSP
Mitogen-activated protein kinase kinase kinase 20 (Homo sapiens), sequence (Q9NYL2 2-800 limits assumed): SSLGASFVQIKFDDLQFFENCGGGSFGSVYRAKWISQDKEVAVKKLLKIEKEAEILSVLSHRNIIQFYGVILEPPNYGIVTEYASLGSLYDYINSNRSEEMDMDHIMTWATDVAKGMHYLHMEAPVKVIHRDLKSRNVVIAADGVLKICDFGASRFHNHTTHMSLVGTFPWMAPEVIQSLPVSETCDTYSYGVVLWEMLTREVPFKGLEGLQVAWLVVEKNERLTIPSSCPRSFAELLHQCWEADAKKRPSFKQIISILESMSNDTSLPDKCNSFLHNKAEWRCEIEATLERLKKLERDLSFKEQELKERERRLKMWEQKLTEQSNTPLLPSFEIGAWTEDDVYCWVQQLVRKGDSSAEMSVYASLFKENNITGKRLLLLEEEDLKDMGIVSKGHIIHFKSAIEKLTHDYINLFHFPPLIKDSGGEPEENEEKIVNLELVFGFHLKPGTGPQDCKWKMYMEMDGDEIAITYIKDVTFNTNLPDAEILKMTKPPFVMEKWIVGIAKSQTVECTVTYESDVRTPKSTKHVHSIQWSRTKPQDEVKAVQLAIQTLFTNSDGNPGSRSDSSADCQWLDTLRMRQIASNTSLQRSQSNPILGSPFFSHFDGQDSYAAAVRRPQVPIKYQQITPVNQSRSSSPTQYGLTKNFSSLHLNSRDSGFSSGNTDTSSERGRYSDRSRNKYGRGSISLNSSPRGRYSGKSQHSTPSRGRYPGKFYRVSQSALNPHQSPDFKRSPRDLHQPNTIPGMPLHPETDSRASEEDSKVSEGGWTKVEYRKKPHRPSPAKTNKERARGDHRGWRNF
Cyclin-dependent kinase 3 (Homo sapiens), sequence (Q00526 whole entry, looked up): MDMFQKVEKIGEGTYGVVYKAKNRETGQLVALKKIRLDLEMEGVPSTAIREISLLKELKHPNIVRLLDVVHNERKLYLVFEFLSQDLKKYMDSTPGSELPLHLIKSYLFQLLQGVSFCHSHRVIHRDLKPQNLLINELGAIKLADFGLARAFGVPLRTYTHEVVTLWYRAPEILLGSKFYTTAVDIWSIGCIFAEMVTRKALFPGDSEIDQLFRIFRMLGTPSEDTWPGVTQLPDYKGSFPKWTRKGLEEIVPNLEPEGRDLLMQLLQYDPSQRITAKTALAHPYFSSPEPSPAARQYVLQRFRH

| inhibition [1] | inhibition [2] | inhibition [3] | inhibition [4] | inhibition [5] | inhibition [6] | SMILES |
| --- | --- | --- | --- | --- | --- | --- |
| < 50% | < 50% | < 50% | < 50% | < 50% | 80% | O[C@H]1CC[C@H](Nc2nccc(-n3ncc4ccccc43)n2)CC1 |
| < 50% | < 50% | < 50% | < 50% | < 50% | < 50% | O[C@H]1CC[C@H](Nc2nccc(-n3ccc4ccccc43)n2)CC1 |
| – | – | – | – | < 50% | 96% | O[C@H]1CC[C@H](Nc2nccc(-c3n[nH]c4ccccc34)n2)CC1 |
| 76% | 75% | < 50% | < 50% | < 50% | 74% | O[C@H]1CC[C@H](Nc2nccc(-n3nnc4ccccc43)n2)CC1 |
